Screens deposited in PubChem by several laboratories.
Most compounds without a hit are left out; they make up all but 11% or so of the library.
M1 ag = M1 muscarinic receptor agonists, primary screen, CHO-M1 cells, Fluo-4 calcium, agonist mode | AID 626, 2007 | Muscarinic acetylcholine receptor M1 | 64,000 tested, 3% active | Fluo-4 calcium fluorescence; stronger effect = higher value | B-score at 10 µM;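 active = fluorescence rise, raw or as B-score row- and column-corrected plate score, outside the 99.7% band of its plate's samples, either direction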
D1 mod = D1 CRE-luciferase signal change, two-sided – cell-based, HEK293 D1, dopamine EC30, D1 allosteric modulator project, primary screen. dopamine EC30 potentiation; actives deviate in either direction. 58,000 tested, 5.9% active. B-score at 10 µM. D(1A) dopamine receptor (Homo sapiens), P21728. AID 641, 2007;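 active = luminescence count or its row- and column-corrected plate score outside the 99.7% band of the plate's sample wells, on either side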
S1P1 ag-PAM = S1P1 agonists and agonism potentiators, primary screen, cell-based, primary and confirmation screens, CRE-bla reporter. Sphingosine 1-phosphate receptor 1 (Homo sapiens), P21453. S1P1 CRE-bla cells, forskolin, beta-lactamase FRET, potentiator mode; S1P1 agonist co-added at EC20, 2 nM; 100% = saturating reference agonist, 0% = basal. activation, % at 9.5 µM. 56,000 tested, 0.57% active. AID 449, 2006;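 active = activation above a cutoff set at the mean activation of all tested compounds plus 3 SD, cut at about 54% in these data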;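 note: forskolin at 4 µM as EC80 and the EC20 agonist is SEW2871; 100% = SEW2871 at its EC100 plus forskolin at EC80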
M1 antag = antagonists of rat M1 muscarinic receptor. CHO-M1 cells, Fluo-4 calcium, ACh EC80 antagonist mode; stronger effect = lower value. 64,000 tested, 3.4% active. Muscarinic acetylcholine receptor M1 (Rattus norvegicus), P08482. AID 628, 2007. B-score at 10 µM;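 active = calcium fluorescence response, raw or row-and-column corrected B-score, differing from the plate sample mean either way at a set confidence level, mostly lower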
Target sequence (P08482 whole entry, looked up): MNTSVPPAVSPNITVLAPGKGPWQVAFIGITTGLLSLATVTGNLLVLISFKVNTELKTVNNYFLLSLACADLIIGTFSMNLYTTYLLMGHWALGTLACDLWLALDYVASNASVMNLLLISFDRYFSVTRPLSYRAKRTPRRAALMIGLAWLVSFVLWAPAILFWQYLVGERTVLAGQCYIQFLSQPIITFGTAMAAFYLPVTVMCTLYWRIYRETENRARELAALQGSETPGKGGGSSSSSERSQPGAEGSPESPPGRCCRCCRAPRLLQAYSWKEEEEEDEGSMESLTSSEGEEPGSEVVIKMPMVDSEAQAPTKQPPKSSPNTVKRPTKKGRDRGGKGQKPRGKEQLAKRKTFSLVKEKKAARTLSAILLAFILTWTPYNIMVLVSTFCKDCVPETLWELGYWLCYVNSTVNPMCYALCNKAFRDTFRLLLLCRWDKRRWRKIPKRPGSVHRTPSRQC
S1P3 agonist = human S1P3 receptor agonists, primary screen, cell-based, primary and confirmation, NFAT-BLA reporter; Sphingosine 1-phosphate receptor 3 (Homo sapiens), Q99500; S1P3 NFAT-BLA reporter cells, agonism, FRET ratio; relative to 1 µM S1P, basal subtracted; activation, % at 4.5 µM; 60,000 tested, 0.1% active; AID 373, 2006;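 active = activation above the screen-wide mean plus 3 SD, cut at about 4.5% in these data, passing the limit was not always enough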
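Assay system: CHO cells stably expressing human S1P3, Gα16 and NFAT-β-lactamase reporter. Timing: overnight plating, 4 h compound 37 °C, 2 h substrate RT. Signal: β-lactamase FRET emission ratio 460/535 nm. Measure: percent activation versus median 1 µM S1P response, basal-subtracted, per plate. Repeats: primary screen single test, confirmation screen in triplicate.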
Active calls of the source: *; x = no result shown.

SMILES | M1 ag | D1 mod | S1P1 ag-PAM | M1 antag | S1P3 agonist
COC(=O)C1=C(C)N(c2cc(Cl)cc(Cl)c2)C(=O)C1 | 0.32 | -0.017 | x | -0.038 | x
Cc1ccc2c(c1)C1CN(C)CCC1N2C(=O)Nc1ccc(Cl)cc1 (centres undefined) | -1.4 | -4.2* | x | -1.3 | x
C=CCn1c(N)c(C(=O)NCC2CCCO2)sc1=S (centres undefined) | -0.018 | 0.081 | -5 | 0.42 | 0
COc1ccc(S(=O)(=O)Nc2cc(C)on2)cc1OC | -0.011 | -2.8* | 11 | 0.28 | 0
N#Cc1nc(COc2ccc(Cl)cc2Cl)oc1N1CCN(c2ccccc2)CC1 | 0.52 | -1.5 | 69* | -0.1 | 0
COc1ccccc1N1CCN(CCC(=O)Nc2ccc3c(c2)OCO3)CC1 | x | -2.2* | x | x | x
COC(=O)c1cc(CSc2nnc(-c3ccccc3)c(-c3ccccc3)n2)oc1C | -0.027 | -0.2 | 96* | -0.012 | 4
O=C(CSc1nnc(Cc2csc(Nc3cccc(Cl)c3)n2)o1)N1CCc2ccccc21 | -0.29 | 0.13 | 78* | -0.79 | -1
Cc1ccc(C(=O)Nc2nc3c(s2)CCCC3)o1 | -0.046 | -4.7* | x | -0.88 | -1
Cc1noc(C)c1S(=O)(=O)N1CCC(C(=O)NC2CCCc3ccccc32)CC1 (centres undefined) | -0.73 | 0.21 | x | 0 | x
CCOC(=O)c1cnc(-n2nc(C)cc2C)nc1NC1CCCCC1 | 0.19 | 2.6 | 110* | -1.1 | -2
O=C(NCCN1CCCCCC1)c1ccc(N2CCCC2=O)cc1 | -1.1 | 0.11 | -14 | 2.3* | 1
CCCn1nc(Oc2nc(SC)nc(N(C)C)n2)ccc1=O | -0.84 | x | -8 | 2* | -3
Cc1ccc(C2CC(c3ccccc3OC(F)F)Nc3ncnn32)cc1 (centres undefined) | 0.84 | 1.5 | -15 | 1.3* | 0
CCOC(=O)C(NC(C)=O)(Nc1cccc(F)c1)C(F)(F)F (centres undefined) | -0.013 | -6.4* | -9 | 0.21 | -1
COc1cccc(C(=O)N(Cc2cc3cc(C)ccc3[nH]c2=O)CC2CCCO2)c1 (centres undefined) | x | 0.39 | -10 | x | -1
Cc1cccc2c1NC(C)CC2C (centres undefined) | -0.32 | x | 16 | -1.9 | -2
CCn1c(=O)c(=O)[nH]c2cc(C(=O)N3CCN(c4ccccc4F)CC3)ccc21 | 0.025 | -0.013 | -3 | 0.12 | 0
C/C(N)=C(/C#N)C(=O)CSc1nc2ccc(C)cc2[nH]1 | -0.86 | -2.6* | -6 | -0.084 | 0
O=C(CSc1ccc2nnc(-c3ccncc3)n2n1)N1CCc2ccccc21 | -0.13 | -0.29 | 8 | -0.28 | 0
CCOC(=O)N1CCC(NC(=O)c2csc3c2CCCC3)CC1 | -0.54 | x | -9 | 0.019 | 0
COc1ccccc1N1CCN(C(=O)c2oc3ccccc3c2C)CC1 | 0.77 | -0.9 | -5 | -4.5* | 0
COc1ccc2ccccc2c1CN1CCN(C)CC1 | -1.9 | -2.4* | -19 | -0.36 | 1
COc1ccc(-c2noc(CCC(=O)Nc3nc4ccccc4s3)n2)cc1 | -0.25 | 0.22 | x | 0.77* | x
Cc1c(N=Cc2c(O)n(Cc3ccco3)c(=O)c3ccccc23)c(=O)n(-c2ccccc2)n1C | -0.027 | 0.74 | -15 | -2.8* | 0
SMILES | M1 ag | D1 mod | S1P1 ag-PAM | M1 antag | S1P3 agonist
CCCCC(=O)Nc1ccc(N2CCN(C(=O)CC)CC2)cc1 | 0.99 | -0.14 | 3 | -0.0021 | -1
Cc1ccc2nc(N3CCOCC3)c3nncn3c2c1 | 0.65 | 0.89 | -38 | -0.21 | 0
COc1ccc(S(=O)(=O)N2CCN(C3CCCCCCC3)CC2)cc1 | 0.59 | 0.32 | -10 | -0.025 | -1
Cn1c(=O)c2c(nc(Br)n2C)n(C)c1=O | -0.019 | -1.6* | 5 | 0.69 | -1
Cc1csc2ncc(C(=O)NC(C)c3ccccc3)c(=O)n12 (centres undefined) | -1.4 | x | 6 | -0.45 | -1
Cc1ccccc1CN1CCN(CC(=O)NCc2ccc3c(c2)OCO3)C1=O | -0.0013 | -0.42 | x | 1.5 | x
COCCOC(=O)c1c(C)n(C)c2ccc(OC(=O)C3CC3)cc12 | 0.0038 | 1.4 | -16 | 0.56 | 0
Cc1cc(CN2C(=O)c3ccccc3C2=O)no1 | 0.47 | -0.28 | -2 | 0.65 | -2
CCn1cc(C(=O)NCC2CCCO2)c(=O)c2cc(S(=O)(=O)N3CCC(C)CC3)ccc21 (centres undefined) | 0.95 | -4.8* | -12 | -0.13 | 0
CCN(CC)c1ccc2c(c1)oc(=O)c1c(Cl)cc(=O)oc12 | 45* | -1.4 | -13 | -0.1 | 2
COc1ccc(CCNC(=O)Cn2cnc3c(cnn3-c3ccccc3Cl)c2=O)cc1OC | 0.59 | 0.16 | -2 | 0.29 | 1
COC(=O)c1c(NC(=O)CN2CCCC(C)C2)c2c(C)cccc2n1C (centres undefined) | -0.11 | 0.6 | 6 | -0.53 | -1
Cc1ccc(Cl)c(OCC(=O)Nc2ccc3c(c2)OCCO3)c1 | 4.3* | -0.78 | -2 | -0.31 | 0
COc1ccc2nc(NC(=O)C3COc4ccccc4O3)sc2c1 (centres undefined) | 0.14 | -4.8* | 4 | -1.5 | 0
O=C1c2cccnc2C(=O)N1Cc1ccc(F)cc1 | 0.1 | -1.2* | 3 | -0.021 | 0
Nn1cnnc1SCC(=O)Nc1ccc(C2CCCCC2)cc1 | -1 | -4.3* | -7 | 0.096 | -1
Cc1ccc(S(=O)(=O)N2CCOCC2)cc1C(=O)Nc1nc(-c2cccnc2)cs1 | 0.21 | -0.1 | x | 0.88 | x
CNC(=O)CSc1nnc(-c2cc3c(C)nn(-c4ccccc4)c3s2)n1C | 0.41 | 0.61 | 8 | 0.068 | -1
Cn1nc(-c2ccccc2)c2nc3ccccc3nc21 | 133* | 2.3 | 11 | 4.5* | -1
CC#CCCCC(=O)Nc1ccc(C(=O)O)cc1 | -1.4 | -3.1* | -7 | -0.92 | 0
Cc1ccc(Nc2nc(N)nc(CSc3nnc(-c4ccncc4)o3)n2)cc1 | -0.28 | -0.07 | x | 0 | 0
COc1ccccc1N1CCN(S(=O)(=O)Cc2ccccc2Cl)CC1 | 0.79 | -1.2 | x | 0.83 | -1
O=C(Nc1nc(-c2ccc(Cl)s2)cs1)c1ccncc1 | -0.78 | -2.3 | 126* | 0.23 | -1
CC(C)(C)n1ncc2c(=O)n(CC(=O)NCc3ccccc3)cnc21 | 0.86 | -5.4* | -7 | 0.97 | -1
CC(=O)N1CCc2cc(S(=O)(=O)CCC(=O)O)ccc21 | -0.061 | x | -17 | -0.47 | -1
O=C(CSc1nnc(-c2ccco2)n1-c1ccccc1)N1CCOCC1 | -1 | -0.67 | -15 | 0.11 | 0
O=C(Cn1c(C(=O)NCCCN2CCOCC2)cc2sccc21)c1ccccc1 | -0.036 | x | x | -1.5 | x
Cc1cccn2c(=O)c3cc(C#N)c(=NC(=O)c4ccncc4)n(Cc4ccco4)c3nc12 | 6.6* | 0.19 | -3 | 0.011 | 0
